Source: PubChem BioAssay (several laboratories)
Shown are actives, neighbours in structure and some others; about 2.3% of the full set was active somewhere.
CHT allo act = allosteric activators of human choline transporter CHT; Q9GZV3; CHT-expressing cells, membrane potential dye, choline EC20; active compounds read high; LV-AA mutant CHT in HEK293 cells; B-score at 10 µM; 0.49% of 310,000 active;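 active = initial fluorescence not abnormally high and integrated response B-score, plate-corrected, over 3 SD above library mean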
Target sequence (Q9GZV3 whole entry, looked up): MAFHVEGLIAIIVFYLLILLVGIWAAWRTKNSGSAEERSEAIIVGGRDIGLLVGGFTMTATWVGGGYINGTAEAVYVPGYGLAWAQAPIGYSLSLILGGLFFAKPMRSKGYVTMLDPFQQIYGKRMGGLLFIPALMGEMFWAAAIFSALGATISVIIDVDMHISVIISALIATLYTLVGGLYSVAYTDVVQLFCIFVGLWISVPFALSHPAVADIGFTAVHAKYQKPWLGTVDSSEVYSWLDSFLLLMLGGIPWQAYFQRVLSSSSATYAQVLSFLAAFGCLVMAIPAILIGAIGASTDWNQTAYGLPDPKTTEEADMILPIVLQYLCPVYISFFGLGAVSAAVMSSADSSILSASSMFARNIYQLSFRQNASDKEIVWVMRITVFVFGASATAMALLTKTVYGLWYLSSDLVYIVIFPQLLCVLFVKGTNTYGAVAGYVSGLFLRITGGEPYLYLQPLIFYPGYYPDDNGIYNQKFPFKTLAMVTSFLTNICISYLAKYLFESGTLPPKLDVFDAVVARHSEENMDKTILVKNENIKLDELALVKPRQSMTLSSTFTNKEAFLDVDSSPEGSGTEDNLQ
DSG3 Ab inh = human desmoglein-3 autoantibody binding inhibition | 0.48% of 310,000 active | AID 588358 | binding (percent of control), % at 10 µM | P32926 | DSG3-coupled beads, scFv-anti-DSG3-GFP binding, flow cytometry; active compounds read low;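 active = binding more than 3 SD below its plate's average and above zero; inconclusive = below that plate limit but binding exactly zero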;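 also: hits lower antibody fragment binding to DSG3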
CHT inh = inhibits the human high affinity choline transporter | Q9GZV3 | CHT-expressing cells, membrane potential dye, choline response; active compounds read low | B-score at 10 µM | 0.86% of 310,000 active | AID 488975;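 active = B-score over 3 SD under the library average, and starting fluorescence ratio not unusually high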;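 also: choline stimulus applied at its EC90 after an EC20 pre-addition; B-score computed on integrated fluorescence ratio after choline addition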
GPR7 antag = blocks human GPR7 receptor signaling; P48145; GPR7-expressing cells, fluorescence antagonist assay; inhibition, % at 4.4 µM; 1.1% of 290,000 active; AID 1861; in the data active = inhibition above about 16%, passing the limit was not always enough;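 also: cells stimulated with the agonist NPW; 0% = agonist with vehicle and 100% = vehicle without agonist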
T cell modulator = modulates CD8 T cell binding to vesicles; response (vesicle binding), % at 7 µM; 0.068% of 330,000 active; 2C CD8+ T cell-vesicle binding, flow cytometry; active compounds read low;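 active = response, share of CD8 T cells binding vesicles, and their 90th percentile fluorescence all below set limits, cut at about 80% in these data, passing the limit was not always enough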;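 also: values below 100% mean blocked vesicle binding to the CD8+ T cells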
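Test system: purified 2C TCR transgenic mouse naive CD8+ T cells. Probe or stimulus: QL9-peptide-loaded Drosophila micro-vesicles bearing Ld, ICAM-1 and B7-1. Incubation: binding step 1.5 h, 37 °C, antibody labelling 20 min, ice. Measured by: flow cytometry of vesicle-bound cells.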
pCIP destab = p/CIP protein destabilization; F442A p/CIP-EGFP cells, EGFP fluorescence, 16 h; Q05BA5; 0.01% of 290,000 active; decrease of EGFP signal, % at 10 µM; AID 1984;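 active = EGFP signal decrease of at least 30% at 10 µM or well 3 SD below plate mean, unless failing retest; inactive = the rest, including hits failing retest or dose response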
CHT block conf = confirmation of human choline transporter CHT inhibitors | CHT-expressing cells, choline membrane potential dye; LV-to-AA substituted CHT, HEK293 cells | 70% of 2,400 active | CHT activity remaining % of control (active compounds read low), % at 10 µM | shares compounds with CHT inh;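 active = choline transporter activity left, mean of duplicates at 10 µM, below buffer-only control mean minus 3 SD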;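 also: depolarization triggered by choline at its EC90 following an EC20 pre-addition; 0% = hemicholinium-3 full block and 100% = buffer-only control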
HEK293 CHT ctr = CHT inhibitor counter-screen hit in parental HEK293 cells; 4% of 2,400 active; membrane potential dye, choline response; active = decrease or increase beyond buffer ±3SD; membrane potential ratio readout (active if shifted either direction beyond buffer ±3SD; no single direction) at 10 µM; shares compounds with CHT inh;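 also: parental cells lack the transporter so any hit is non-specific; ratio is peak minus trough fluorescence over baseline after EC90 choline challenge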
The depositor's hits bear a star; i = inactive; ? = inconclusive; · = no result shown.

SMILES	CHT allo act	DSG3 Ab inh	CHT inh	GPR7 antag	T cell modulator	pCIP destab	CHT block conf	HEK293 CHT ctr
CC1CCN(c2nc3nonc3nc2Nc2ccc(F)cc2)CC1	i	·	-5.4*	-2	225	-13	i	i
CC/C(=C(/CC)c1ccc(O)cc1)c1ccc(O)cc1	i	102	-7.4*	-12	581	17	55%*	i
C/C(=N\NS(=O)(=O)c1ccc(Cl)c([N+](=O)[O-])c1)c1cc2ccccc2o1	i	104	-7.5*	-3	320	9	71%*	i
CC1CCN(S(=O)(=O)c2ccc3c(c2)N(CC(=O)NCCCN2C(C)CCCC2C)C(=O)CO3)CC1 (centres undefined)	i	108	-7.4*	-5	188	-14	34%*	i
COc1ccc(CNC(=O)CN(C(=O)Cn2nnc(-c3ccccc3F)n2)c2ccc(C)cc2)cc1	i	96	-5.2*	2	277	-3	i	i
COc1cc(C(=O)Nc2ccc(C(F)(F)F)cc2)ccc1OCC(=O)N1CCOCC1	·	106	·	·	·	·	·	·
CCC(=O)N(c1nnc(SCC(=O)Nc2sccc2C(N)=O)s1)C1CC1	·	105	·	·	·	·	·	·
N=C(N)SCc1ccccn1	i	93	-5.9*	5	199	-8	33%*	i
Cn1c(=O)c2c(nc(SCC(=O)N3CCCCCC3)n2C)n(C)c1=O	i	105	-5.7*	-1	465	0	i	i
Cc1cc(C)nc(SCc2cccc(C(=O)O)c2)n1	i	100	i	0	·	2	·	·
CCN1CCN(C(c2cccnc2)c2c(NC(=O)c3ccco3)sc(C)c2C)CC1 (centres undefined)	·	99	·	·	171	·	·	·
O=C(CC(=O)c1c(F)cccc1Cl)c1ccccc1O	i	94	-5.6*	-1	313	-2	46%*	i
CCN(CC)c1ccc(/C=N/NC(=O)c2ccco2)c(O)c1	i	103	-5.2*	-3	312	-13	i	i
CC(NC(=O)/C(C#N)=C/c1ccc([N+](=O)[O-])o1)c1ccccc1 (centres undefined)	i	75	-5.3*	15	105	-34	62%*	i
Cc1ccc2nc(-c3ccccc3)cc(C(=O)NCCCn3ccnc3)c2c1	i	113	-11*	-1	466	-14	30%*	i
Cc1ccc(Nc2cc(Cl)nc(N)n2)c([N+](=O)[O-])c1	·	90	·	·	·	·	·	·
Cc1ccc(C(=O)CCC(=O)NC2CCCC(C)C2C)cc1 (centres undefined)	i	100	-5.2*	-12	179	13	58%*	i
O=C(NCCc1ccccc1)c1ccc(NC(=O)C2CCCC2)cc1	·	101	·	·	·	·	·	·
OCCN1CCN(c2ncnc3scc(-c4ccc(F)cc4)c23)CC1	i	94	-5.7*	-6	128	-3	33%*	i
O=C(Nc1ccc(S(=O)(=O)NC2=NCCCCC2)cc1)c1ccc(C(F)(F)F)cc1	i	100	-6.8*	-10	134	-19	41%*	i
COc1ccc(C2C(C)C(=O)C(C)C(c3ccc(OC)cc3)N2N=O)cc1 (centres undefined)	·	92	·	·	·	·	·	·
Oc1ccc(C=NNC(=S)Nc2ccccc2)nc1	·	104	·	·	·	·	·	·
O=C(O)C(Cc1ccccc1)N1C(=O)C2C3CCC(C3)C2C1=O (centres undefined)	·	105	·	·	·	·	·	·
Cc1ccc(NC(=O)C(C)Sc2nnc3n2CCCCC3)cc1S(=O)(=O)N1CCOCC1 (centres undefined)	·	103	·	·	·	·	·	·
O=C(COC(=O)c1ccccc1Oc1ccccc1)NCc1ccco1	i	95	-5.4*	-7	329	-13	i	i
SMILES	CHT allo act	DSG3 Ab inh	CHT inh	GPR7 antag	T cell modulator	pCIP destab	CHT block conf	HEK293 CHT ctr
CCC(=O)NCCn1c(C)cc2ccccc21	i	85	i	-6	902	-14	·	·
CCc1ccc(N2CC(C(=O)Nc3ccc(F)cc3)CC2=O)cc1 (centres undefined)	i	93	i	3	128	-9	·	·
OC(CNC1Cc2ccccc2C1)c1ccccc1 (centres undefined)	i	95	-5.2*	3	312	-12	52%*	i
CCOC1(OCC)OC(c2ccccc2)=C(C#N)C(C=Cc2ccccc2)C1(OCC)OCC (centres undefined)	·	106	·	·	·	·	·	·
COc1ccc(CC(=O)O/N=C(\N)c2ccncc2)cc1OC	·	106	·	·	·	·	·	·
COc1ccccc1CC1CC(=O)N(c2ccc([N+](=O)[O-])cc2)C1=O (centres undefined)	·	106	·	·	·	·	·	·
COc1ccc(-c2[nH]ncc2CN2CCC(OCc3ccccc3)CC2)c(F)c1	i	98	i	4	392	0	·	·
O=C(Cc1cccc(NC(=O)C2CCCN(C(=O)CCc3ccccc3)C2)c1)Nc1ccc(C(=O)N2CCCCC2)cc1 (centres undefined)	·	100	·	·	·	·	·	·
CC(=O)NC(CC(=O)OCC(=O)c1c(N)n(C)c(=O)n(C)c1=O)c1ccccc1 (centres undefined)	i	96	i	-2	150	0	·	·
CCOC(=O)c1nnn(-c2nonc2-n2cccc2)c1C	i	113	i	-9	188	-1	·	·
CN(C)c1ccc(/C=N/N=C2/SC(CC(=O)O)C(=O)N2c2ccc(O)cc2)cc1 (centres undefined)	i	107	i	-5	220	6	·	·
COc1ccc(-n2c(C)c(C)c3c(NCCCN(C)C)ncnc32)cc1	i	100	i	-11	176	3	·	·
Cc1cc(=O)oc2cc(OCC(=O)Nc3nnc(C(C)C)s3)ccc12	i	104	i	14	239	3	·	·
N=c1n(Cc2ccccc2)c2ccccc2n1CC(O)COc1ccccc1 (centres undefined)	i	100	-9.8*	15	241	-7	38%*	i
FC(F)Oc1ccc(-c2csc(Cc3nnc4n3CCCCC4)n2)cc1	·	129	·	3	·	-17	·	·
